Assay results from different studies.
Protocols differ between the studies behind these lines.
Target: STE20/SPS1-related proline-alanine-rich protein kinase (STK39, Homo sapiens, UniProt Q9UEW8)

| SMILES | assay | conditions | measurement | value |
| --- | --- | --- | --- | --- |
| O=C1Nc2ccc(Cl)cc2C1=Cc1cc(Cl)c(O)c(Cl)c1 | cell-free assay | 0.5 µM | remaining signal | 97% |
| Cn1cncc1C1=CN(c2ncnc3[nH]cnc23)CCS1 | enzyme activity, inhibitor, radiometric | 2 µM | inhibition | 87.3% |
| O=C(Nc1cnn(-c2csc(C(=O)NC3COC3)c2)c1)Nc1ccccc1Cl | enzyme activity, inhibitor | 5 µM | remaining activity | 87.5% |
| CCC(=O)N[C@@H]1CC[C@H](C(=O)N(C)c2ccc(-c3nc4ccccc4o3)cc2)C1 | cell-free assay, competition with immobilised ligand | 1 µM | remaining binding | 73% |
| O=C(Nc1cnn(-c2csc(C(=O)NC3COC3)c2)c1)Nc1c(F)cccc1Cl | enzyme activity, inhibitor | 5 µM | remaining activity | 82.3% |
| O=c1nc(-c2ccccn2)sc2ccccc12 | binding, competition with immobilised ligand | 1 µM | remaining binding | 100% |
| Cn1cnc(Br)c1C1=CN(c2ncnc3[nH]cnc23)CCS1 | enzyme activity, inhibitor, radiometric | 50 nM | inhibition | 65.5% |
| Cc1ccc(C(=O)Nc2ccc(CN3CCN(C)CC3)c(C(F)(F)F)c2)cc1C#Cc1cnc2cccnn12 | enzyme activity, inhibitor | 23.5 nM | remaining activity | 85% |
| COc1cc2c(N3CCN(C(=O)Nc4ccc(OC(C)C)cc4)CC3)ncnc2cc1OCCCN1CCCCC1 | cell-free assay | 0.5 µM | remaining signal | 93.2% |
| CC(C)(C)c1nc2c(s1)c1nc(N)ncc1c1ccc(NS(=O)(=O)c3c(F)cccc3F)c(F)c12 | enzyme activity, inhibitor, radiometric | 1 µM | remaining activity | 92% |
| CNC(=O)Nc1ccc2c(c1)[C@@]1(CC2)OC(=O)N(CC(=O)N(Cc2ccc(F)cc2)[C@@H](C)C(F)(F)F)C1=O | cell-free assay, competition with immobilised ligand | 1 µM | remaining binding | 100% |
| Cc1ccc(NC(=O)c2ccc(CN3CCN(C)CC3)cc2)cc1Nc1nc(-c2cccnc2)cs1 | cell-free assay | 0.5 µM | remaining signal | 94% |
